Laboratory results: ChEMBL document CHEMBL1154871, “Synthesis of new spiroindolinones incorporating a benzothiazole moiety as antioxidant agents” (Eur J Med Chem, 2010)

Legend:
Assay type in all cases: functional
[1] = Antioxidant activity assessed as reduction of […]/ferricyanide complex after 20 mins by spectrophotometry
Outline: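 Compounds (1.6–6.25 mM) mixed with 0.2 M phosphate buffer, pH 6.6, and 1% potassium ferricyanide, 20 min at 50 °C. Stopped with 1% TCA and centrifuged at 2790 g for 10 min. Supernatant plus water and 0.1% FeCl3 read at 700 nm. EC50 is the concentration giving absorbance 0.5. Mean ± SD of triplicates.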

[2] = test system: Radical scavenging activity; assay: Antioxidant activity assessed as DPPH radical scavenging activity after 30 mins by spectrophotometry
Outline: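 Test compounds (0.2–6.25 mM) dissolved in DMSO, added to 6×10^-5 M methanolic DPPH. Mixture held 30 min at room temperature in the dark, then absorbance read at 517 nm against methanol. Scavenging % = [1 − A_sample/A_control] × 100, with a negative control lacking sample. Triplicates averaged; EC50 taken from dose–response.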

[3] = Antioxidant activity assessed as inhibition of Fe(3+)/ascorbate-induced lipid peroxidation in liposomes after 1 hr by TBARS assay
Outline: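 Lecithin liposomes were sonicated in 10 mmol/L phosphate buffer, pH 7.4. Final mix: 3.08 mg liposome/mL, 123.2 µmol FeCl3, 123.2 µmol ascorbic acid, test compound 0.025–0.4 mM. Incubated 1 h at 37 °C. MDA measured by TBA reaction; n-butanol layer read at 532 nm against a lecithin-free blank. EC50 is the concentration reducing TBARS to 50% of control.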

[4] = Antioxidant activity assessed as trolox equivalent of ABTS free radical scavenging activity after 6 mins by […]
Outline: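 ABTS radical cation solution was added to compounds (0.2–6.25 mM). Decrease in absorbance at 734 nm was read exactly 6 min after mixing, with ethanol blanks. A Trolox standard curve (final 0–20 µM in ethanol) gives TEAC, the mM Trolox equivalent to 1 mM compound. Run in triplicate.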

EC50 [1] | EC50 [2] | EC50 [3] | EC50 [4] | SMILES
4020 µM | 1240 µM | 75 µM | 1140 µM | CN1C(=O)C2(Nc3ccccc3S2)c2cc(Cl)ccc21 (centres undefined)
4220 µM | 1010 µM | 34 µM | 1040 µM | CN1C(=O)C2(Nc3ccccc3S2)c2cc(Br)ccc21 (centres undefined)
5140 µM | 1270 µM | 92 µM | 1340 µM | CN1C(=O)C2(Nc3ccccc3S2)c2cc([N+](=O)[O-])ccc21 (centres undefined)
1950 µM | 350 µM | 153 µM | 1200 µM | Cc1c(C)c2c(c(C)c1O)CC[C@@](C)(CCC[C@H](C)CCC[C@H](C)CCCC(C)C)O2 [ALPHA-TOCOPHEROL]
650 µM | 360 µM |  | 1200 µM | O=C1O[C@H]([C@@H](O)CO)C(O)=C1O [ASCORBIC ACID]
